Calls of active or inactive are those of the source. The calls are words filed in the database; no cut-off is given here.
Tests used:
[1] = organism: Danio rerio; test: Toxicity in AB zebrafish embryo assessed as reduction in hatching rate of embryos measured at 48 hrs post fertilization by dissecting light microscopic analysis; assay type: organism-based; conditions: in vivo
How it was run: (§1)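 AB embryos exposed from 4 to 72 hpf to compound (0.5–20 μM) or DMF vehicle (1:1000), one embryo per well; hatch rate scored at 48 hpf; n=100 per group in three replicates; three independent experiments, mean ± SD.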

[2] = molecular target: T1, Nitric oxide synthase, inducible (Mus musculus) (UniProt P29477); test: Inhibition of iNOS in mouse RAW264.7 cells assessed as reduction in LPS-induced NO production administered for 24 hrs post LPS induction by Griess method; assay type: cell-based
T1 sequence (whole entry): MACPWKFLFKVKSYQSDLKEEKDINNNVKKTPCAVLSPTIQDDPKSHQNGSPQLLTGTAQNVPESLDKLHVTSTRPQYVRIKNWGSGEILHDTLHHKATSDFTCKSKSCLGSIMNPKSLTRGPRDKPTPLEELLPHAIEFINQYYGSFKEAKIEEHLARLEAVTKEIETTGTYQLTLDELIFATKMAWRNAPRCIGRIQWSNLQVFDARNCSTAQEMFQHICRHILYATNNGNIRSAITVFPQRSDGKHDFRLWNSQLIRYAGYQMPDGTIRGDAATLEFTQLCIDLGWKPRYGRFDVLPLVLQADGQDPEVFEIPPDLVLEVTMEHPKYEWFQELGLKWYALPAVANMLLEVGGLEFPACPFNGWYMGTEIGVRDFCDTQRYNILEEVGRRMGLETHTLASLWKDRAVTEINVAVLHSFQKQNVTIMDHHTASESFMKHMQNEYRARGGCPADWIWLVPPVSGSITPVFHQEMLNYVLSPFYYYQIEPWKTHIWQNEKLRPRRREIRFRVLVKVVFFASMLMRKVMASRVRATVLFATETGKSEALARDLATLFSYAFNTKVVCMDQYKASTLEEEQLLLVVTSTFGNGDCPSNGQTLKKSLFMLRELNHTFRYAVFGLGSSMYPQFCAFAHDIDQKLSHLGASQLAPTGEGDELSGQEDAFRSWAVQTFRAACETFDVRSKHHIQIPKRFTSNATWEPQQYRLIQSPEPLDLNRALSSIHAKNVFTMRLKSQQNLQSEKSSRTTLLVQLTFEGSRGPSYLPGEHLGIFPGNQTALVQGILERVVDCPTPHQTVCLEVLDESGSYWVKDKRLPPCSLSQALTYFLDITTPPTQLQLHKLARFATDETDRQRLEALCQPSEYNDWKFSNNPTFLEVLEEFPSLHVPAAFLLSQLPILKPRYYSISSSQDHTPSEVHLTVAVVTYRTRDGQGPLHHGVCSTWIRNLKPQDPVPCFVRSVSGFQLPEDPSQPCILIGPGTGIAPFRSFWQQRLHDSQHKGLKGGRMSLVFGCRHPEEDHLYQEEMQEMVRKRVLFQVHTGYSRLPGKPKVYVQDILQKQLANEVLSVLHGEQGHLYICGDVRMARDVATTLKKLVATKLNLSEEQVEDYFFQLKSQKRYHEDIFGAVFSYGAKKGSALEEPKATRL
How it was run: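 RAW264.7 cells stimulated with LPS 1 μg/mL for 4 h, then compound (10, 50, 100 μM) for 24 h; culture medium reacted with Griess reagents I and II, absorbance 570 nm; nitrite from sodium nitrite standard curve (0–100 μM in medium); four independent experiments, mean ± SD.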

[3] = organism: Danio rerio; test: Effect on locomotor activity in wild type AB zebrafish larvae assessed as decrease in total swimming distance at 10 uM measured for 5 mins at 144 hrs post fertilization by visible light test; assay type: ADME, organism-based; conditions: in vivo
[4] = test system: RAW264.7; test: Antiinflammatory activity in mouse RAW264.7 cells assessed as increase in LPS-induced HO-1 expression at 100 uM incubated for 24 hrs post LPS induction by ELISA relative to contol; assay type: functional
How it was run: (§2)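 LPS (1 μg/mL) for 4 h, then compound at 10, 50, 100 μM for 24 h; cells lysed in RIPA, spun 12,000×g 10 min, protein normalised by BCA to 0.1 mg/mL; target (TNF-α, HO-1, IL-10 or COX-2) quantified by sandwich ELISA kit with mouse-specific polyclonal antibodies; four independent experiments.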

[5] = organism: Danio rerio; test: Toxicity in AB zebrafish embryo assessed as reduction in embryonic spontaneous movement frequency per minute at 0.5 uM measured at 24 hrs post fertilization by stereoscopic dissecting light microscopic analysis; assay type: organism-based; conditions: in vivo
How it was run: (§3)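 AB embryos exposed from 4 to 24 hpf to compound (0.5–20 μM) or DMF vehicle (1:1000); ten embryos per group chosen randomly; spontaneous movement recorded under stereoscopic dissecting microscope, frequency per min counted at 24 hpf; three independent experiments, mean ± SD.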

[6] = test system: RAW264.7; test: Antiinflammatory activity in mouse RAW264.7 cells assessed as increase in LPS-induced IL10 levels at 10 to 100 uM incubated for 24 hrs post LPS induction by ELISA; assay type: functional, cell-based; how it was run: as §2
[7] = test system: L02; test: Cytotoxicity against human LO2 cells assessed as reduction in cell survival after 24 hrs by MTT assay; assay type: cell-based; conditions: L02, 24 h
[8] = organism: Danio rerio; test: Toxicity in AB zebrafish embryo assessed as reduction in embryonic spontaneous movement frequency per minute measured at 24 hrs post fertilization by stereoscopic dissecting light microscopic analysis; assay type: organism-based; conditions: in vivo; how it was run: as §3
[9] = test system: RAW264.7; test: Antiinflammatory activity in mouse RAW264.7 cells assessed as increase in IL10 levels at 10 to 100 uM measured after 24 hrs in absence of LPS by ELISA; assay type: functional, cell-based
How it was run: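 Macrophages exposed 24 h to 10, 50, 100 μM without LPS; lysates (RIPA, 12,000×g spin) normalised by BCA to 0.1 mg/mL protein; IL-10 measured by mouse-specific sandwich ELISA kit; four independent experiments, mean ± SD.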

[10] = test system: RAW264.7; test: Inhibition of LPS-induced COX2 expression in mouse RAW264.7 cells at 10 to 100 uM incubated for 24 hrs post LPS induction by ELISA; assay type: functional, cell-based; how it was run: as §2
[11] = organism: Danio rerio; test: Toxicity in AB zebrafish embryo assessed as reduction in number of embryos alive at 120 hrs post fertilization by dissecting light microscopic analysis; assay type: organism-based; conditions: in vivo
How it was run: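 Wild-type AB embryos, 100 per group split into three replicates, one per well in 200 μL test solution, plates sealed; DMF vehicle control (1:1000); mortality recorded at 24–168 hpf intervals; three independent experiments, mean ± SD.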

[12] = organism: Danio rerio; test: Toxicity in AB zebrafish embryo assessed as reduction in hatching rate of embryos at 5 to 20 uM measured at 48 hrs post fertilization by dissecting light microscopic analysis; assay type: organism-based; conditions: in vivo; how it was run: as §1
[13] = organism: Danio rerio; test: Toxicity in AB zebrafish embryo assessed as effect on hatching rate of embryos at 0.5 to 1 uM measured at 48 hrs post fertilization by dissecting light microscopic analysis; assay type: organism-based; conditions: in vivo; how it was run: as §1
[14] = test system: RAW264.7; test: Antiinflammatory activity in mouse RAW264.7 cells assessed as increase in LPS-induced HO-1 expression incubated for 24 hrs post LPS induction by ELISA; assay type: functional, cell-based; how it was run: as §2
[15] = organism: Danio rerio; test: Effect on locomotor activity in wild type AB zebrafish larvae assessed as decrease in total swimming distance at 0.5 to 1 uM measured for 5 mins at 144 hrs post fertilization by visible light test; assay type: ADME, organism-based; conditions: in vivo
[16] = test system: HepG2; test: Cytotoxicity against human HepG2 cells assessed as reduction in cell survival after 24 hrs by MTT assay; assay type: cell-based; conditions: HepG2, 24 h

CC(C)Cc1ccc(C(C)C(=O)Oc2ccc(C(N)=S)cc2)cc1 (configuration not stated)
Activity [1]: Dose-dependent effect
inhibition [2]: Dose-dependent effect
Activity [3]: Toxic
fold change (FC) [4]: >3
Activity [5]: Non-Toxic
Activity [6]: Active
IC50 [7]: 221 µM
Activity [8]: Dose-dependent effect
Activity [9]: Active
inhibition [10]: Active
Activity [11]: Dose-dependent effect
Activity [12]: Toxic
Activity [13]: Non-Toxic
Activity [14]: Dose-dependent effect
Activity [15]: Non-Toxic
IC50 [16]: 89.3 µM

CC(=O)Nc1ccc(OC(=O)CCCCC2CCSS2)cc1 (configuration not stated)
Activity [1]: Dose-dependent effect
inhibition [2]: Dose-dependent effect
Activity [3]: Toxic
fold change (FC) [4]: <=2
Activity [5]: Non-Toxic
Activity [6]: Active
IC50 [7]: 1790 µM
Activity [8]: Dose-dependent effect
Activity [9]: Active
inhibition [10]: Active
Activity [11]: Dose-dependent effect
Activity [12]: Toxic
Activity [13]: Non-Toxic
Activity [14]: Dose-dependent effect
Activity [15]: Non-Toxic
IC50 [16]: 966 µM

— ChEMBL document CHEMBL4190227, “Syntheses, toxicities and anti-inflammation of H2S-donors based on non-steroidal anti-inflammatory drugs” (Eur J Med Chem, 2017)
